In the library only some 4.3% were active in any assay of this set; here they are far more common.
OX1R antag-1 – antagonists of human orexin 1 receptor (OX1R). inhibition, % at 6.6 µM. Orexin/Hypocretin receptor type 1 (Homo sapiens), O43613. OX1R-expressing cells, FRET antagonist read-out. actives 1.8% (n = 330,000); in the data active = inhibition mostly above about 38%, no sharp cut-off; inactive = mostly below about 40%
CHO parental Ca – ATP-evoked calcium signal inhibitors, parental CHO, primary screen, counter-screen for OX1R antagonist project, cell-based, fluorescence, Fluo-8 calcium dye; parental CHO-K1, ATP-induced calcium, Fluo-8 fluorescence; inhibition, % at 5.6 µM; actives 0.63% (n = 330,000); AID 463079, 2010;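 active = inhibition above that plate's mean sample inhibition plus 3 SD, cut at about 26% in these data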
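Material: parental CHO cells / Compound: single nominal dose of 5.6 µM per compound / Signal: Fluo-8 fluorescence / Replicates: singlicate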
GalR3 antag – GalR3 antagonists in HEK293 cells, primary screen, cell-based, fluorescence readout | actives 0.44% (n = 360,000) | HEK293 GalR3-CNG cAMP membrane potential fluorescence; galR3 body fused to GalR1 C-terminus | inhibition, % at 3 µM | Galanin receptor type 3 (Homo sapiens), O60755 | AID 651719, 2012;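 active = inhibition above the screen-wide average plus 3 SD, cut at about 13% in these data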;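 note: forskolin and galanin both at EC90 stimulate the cells; cAMP rise reported by CNG channel membrane potential dye signal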
Target sequence (O60755 1-299 limits assumed): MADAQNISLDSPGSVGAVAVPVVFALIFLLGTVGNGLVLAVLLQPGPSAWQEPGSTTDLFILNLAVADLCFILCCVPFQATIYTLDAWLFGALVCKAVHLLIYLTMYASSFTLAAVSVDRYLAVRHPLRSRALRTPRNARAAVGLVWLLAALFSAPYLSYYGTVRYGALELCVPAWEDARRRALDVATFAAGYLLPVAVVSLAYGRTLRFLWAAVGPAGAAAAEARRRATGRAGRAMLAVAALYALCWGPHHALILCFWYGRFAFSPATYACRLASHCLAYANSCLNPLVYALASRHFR
OX1R antag-2 – OX1R (HCRTR1) antagonists, primary screen, fluorescence, CHO/OX1R cells, Fluo-8 calcium, orexin A; Orexin/Hypocretin receptor type 1 (Homo sapiens), O43613; inhibition, % at 5 µM; Fluo-8 calcium fluorescence; actives 0.43% (n = 330,000);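 active = inhibition above its plate's threshold, mean inhibition of all tested compounds on the plate plus 3 SD, cut at about 37% in these data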
TAAR1 agonist – human TAAR1 agonists, primary screen, Fluo-8 calcium fluorescence, CHO RD-HGA16 cells. Trace amine-associated receptor 1 (Homo sapiens), Q96RJ0. vehicle wells 0%, saturating PEA agonist 100%. activation, % at 3 µM. actives 0.99% (n = 360,000). AID 624467, 2012;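 active = activation above the mean activation of all test compounds in the run plus 3 SD, cut at about 38% in these data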
Target sequence (Q96RJ0 whole entry, looked up): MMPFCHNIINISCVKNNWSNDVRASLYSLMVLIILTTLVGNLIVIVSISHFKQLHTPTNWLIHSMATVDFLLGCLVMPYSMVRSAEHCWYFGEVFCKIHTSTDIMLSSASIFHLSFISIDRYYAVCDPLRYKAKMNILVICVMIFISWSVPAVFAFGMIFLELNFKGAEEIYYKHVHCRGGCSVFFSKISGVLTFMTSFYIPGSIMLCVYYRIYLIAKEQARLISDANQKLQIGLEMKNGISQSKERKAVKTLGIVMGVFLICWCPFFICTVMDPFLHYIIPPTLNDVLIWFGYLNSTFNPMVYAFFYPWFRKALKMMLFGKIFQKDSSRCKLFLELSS
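test system = CHO RD-HGA16 cells carrying human TAAR1 plus Gα16 | schedule = 17-24 h seeding, 75 min 37 °C dye, 30 min RT | compound dosing = 3 µM single concentration | control set = DMSO and PEA EC100 | replicates = n 1 | signal = Fluo-8 fluorescence, 5 s baseline then 140 s kinetic read | measure = percent activation vs PEA EC100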
TAAR1 antagonist – human TAAR1 antagonists, primary screen, Fluo-8 calcium fluorescence, CHO RD-HGA16 cells | Trace amine-associated receptor 1 (Homo sapiens), Q96RJ0 | antagonist | AID 624466, 2012 | inhibition, % at 3 µM | actives 1.5% (n = 360,000);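 active = inhibition above a per-plate cutoff, the mean inhibition of test compounds on that plate plus 3 SD, cut at about 49% in these data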
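Test system: RD-HGA16 CHO cells with stable hTAAR1 and Gα16 / Probe or stimulus: EC80 β-phenethylamine stimulus / Times: seeding 17-24 h prior, 75-min 37 °C, 30-min RT dye loading / Detection: Fluo-8 calcium-sensitive fluorescence / Read-out basis: % inhibition scaled between DMSO and EC80 PEA controls / Repeats: singlicate, one well per test compound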
GalR3 conf – GalR3 antagonist hit confirmation, cell-based, fluorescence, triplicate; shares compounds with GalR3 antag; AID 652245, 2013; inhibition, % at 3 µM; actives 59% (n = 1,600); HEK293 GalR3 CNG cAMP biosensor, membrane potential fluorescence; galR3 fused to GalR1 carboxy tail; challenged with forskolin and galanin at EC90;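 active = inhibition above the primary screen's cutoff, the mean inhibition of all screened compounds plus 3 SD, cut at about 13% in these data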
HEK-CNG parental – nonspecific cAMP agonists in parental HEK-CNG cells, counter-screen for GalR3 antagonist project, cell-based, fluorescence, high throughput. shares compounds with GalR3 antag. HEK293-CNG parental cells, cAMP membrane potential fluorescence; normalised: DMSO wells 0%, forskolin wells 100%. activation, % at 3 µM. actives 10% (n = 1,600); in the data active = activation above about 1.3%
A number is an active result; n = inactive; x = no result shown; ! = not confirmed by another sample.

SMILES	OX1R antag-1	CHO parental Ca	GalR3 antag	OX1R antag-2	TAAR1 agonist	TAAR1 antagonist	GalR3 conf	HEK-CNG parental
O=C(CNC(=O)c1ccc(F)cc1)Nc1ccccc1C(F)(F)F	n	n	13.6	n	n	n	n	n
Cc1ccc(-n2c(SCc3ccc(C#N)cc3)nnc2-c2ccccn2)cc1	n	n	13	n	n	n	n	n
O=C(NS(=O)(=O)N1CCCC1)C1=C(N2CCCC2)COC1=O	n	n	x	n	n	n	n	n
COc1ccc(S(N)(=O)=O)cc1C(=O)NNC(=O)CN(C)S(=O)(=O)c1ccc(Cl)cc1	n	n	n	n	n	n	x	x
O=C(NCCCn1ccnc1)c1ccc(OCC(F)(F)F)cc1	n	n	n	n	n	n	x	x
Cc1cccc(-c2nnc(N)s2)c1	n	n	12.8	n	n	n	n	n
COCCCn1c(SCC(=O)N2CCOCC2)nnc1-c1ccco1	n	n	n	n	n	n	x	x
O=c1[nH]c2cc(Cl)c([N+](=O)[O-])nc2[nH]1	n	n	24.4	n	n	n	23.6	n
Brc1ccc(-c2ncc(-c3ccccc3)cn2)cc1	n	n	x	n	n	n	n	n
Cc1ccc(NC(=O)CSc2nn(-c3ccccc3)c(=S)s2)cc1S(=O)(=O)N(C)C	n	n	72	n	n	51	93	n
N#Cc1sc2nc(N3CCCCC3)c3c(c2c1N)CCCC3	n	n	n	n	n	n	x	x
CC(=O)OCCNc1cc(Sc2nc3ccccc3[nH]2)c2nonc2c1[N+](=O)[O-]	98.4	48.0	45.7	n	n	n	31.7	n
Cc1cc(NC(=O)c2noc3c2CCc2ccccc2-3)no1	n	n	x	n	n	n	x	x
Clc1ccc2oc(-c3ccccc3)cc(=NCCCN3CCOCC3)c2c1	x	x	n	x	n	n	x	x
Cc1cc(Cl)c(S(=O)(=O)N2CCN(c3ccc(F)cc3)CC2)cc1OCC(=O)NC1CCCCC1	n	58.3	97.4	52.5	n	n	110.5	n
O=c1cc(CSc2nnc(-c3cccs3)n2Cc2ccccc2)nc2sc3ccccc3n12	n	52	74	n	n	n	108	n
CCc1cccc(NC(=O)CN(C)S(=O)(=O)c2cccs2)c1	n	n	14	n	n	n	n	n
CCCCOCCCNC(=O)C[C@H]1C[C@@]2(C(=O)OC)C(=C[C@H](C(C)(C)C)O[C@@H]2C)N(Cc2ccc3c(c2)OCO3)C1=O	x	x	n	x	n	n	x	x
C=CCSc1nsc(NC(=O)Nc2ccc(F)cc2)n1	70	51	69	n	n	n	40	n
COc1ccc2[nH]c(=O)c(CN(Cc3ccco3)C(c3nnnn3Cc3ccccc3)C(C)C)cc2c1 (configuration not stated)	n	n	13.2	n	n	n	n	n
CN1C2CCC1/C(=C\c1ccc(F)cc1)C(=O)/C2=C/c1ccc(F)cc1	n	n	n	n	n	n	x	x
O=c1oc2ccc(Br)cc2cc1-c1nc2ccccc2o1	n	n	n	n	n	n	x	x
CC(=O)Nc1ccc(C=C(C#N)c2ccc(C)cc2)cc1	x	x	n	x	n	n	x	x
NC(=O)CC[C@H](NC(=O)c1ccc(F)cc1)C(=O)OCC(=O)NCc1ccc2c(c1)OCO2	n	n	26.3	n	n	n	n	n
CNS(=O)(=O)c1cccc(C(=O)OCC(=O)NC2CCCC(C)C2C)c1 (configuration not stated)	n	n	n	n	n	n	x	x
SMILES	OX1R antag-1	CHO parental Ca	GalR3 antag	OX1R antag-2	TAAR1 agonist	TAAR1 antagonist	GalR3 conf	HEK-CNG parental
O=C(C(=O)N1CCC(Cc2ccccc2)CC1)c1ccccc1	x	x	15.6!	x	n	n	n	n
Cc1ccc(S(=O)(=O)NN2C(=O)c3ccccc3NC2c2ccccn2)cc1 (configuration not stated)	n	n	14	n	n	n	n	n
Cc1cc(C)c2nc(N3C(=O)C(O)=C(C(=O)c4ccco4)C3c3cccc(O)c3)sc2c1 (configuration not stated)	n	n	13.8	n	n	n	n	n
COc1ccc(COc2cc(-c3cccc(OC)c3)nc3ccc(NC(=O)C(C)C)cc23)cc1	n	n	n	n	n	n	x	x
COC(=O)[C@]12C[C@H](CC(=O)N3CCN(C(=O)C4CC4)CC3)C(=O)N(CCC3=CCCCC3)C1=C[C@H](C(C)(C)C)O[C@@H]2C	x	x	n	x	n	n	x	x
CC1(C(=O)NCC2CC2)CCN1C(=O)C1(c2ccc(Cl)cc2)CC1 (configuration not stated)	x	x	n	x	n	n	x	x
COc1cccc(C2c3cc4c(cc3OC(NNC(N)=O)C2C)OCO4)c1O (configuration not stated)	x	x	n	x	n	n	x	x
NC(=O)c1cccnc1Nc1ccccc1Cl	n	n	19	n	n	n	n	n
COCC(=O)Nc1cc(OC)cc(OC)c1	n	n	n	n	n	n	x	x
CCOC(=O)c1oc2c(c1C)/C(=N/O)CCC2	n	n	13.2	n	n	n	n	n
COc1ccc(C2=Nn3c(nnc3-c3ccccc3Cl)SC2)cc1OCC1CC1	n	n	n	n	n	n	x	x
O=C(NCc1ccncc1)c1ccc(-c2ccc(F)c(F)c2)c2ccoc12	x	x	29	x	n	n	n	n
COC(=O)c1cc2c(c3c4cc(F)ccc4n(S(=O)(=O)c4ccc(C)cc4)c13)C(=O)N(c1ccc(OC)cc1)C2	x	x	n	x	n	n	x	x
O=C(NC(c1cccnc1)C(F)(F)F)c1cc(COc2ccc3c(c2)CCCC3)on1 (configuration not stated)	n	42	15	n	n	n	n	n
CC(=O)N1C[C@@H](CO)[C@@H](N(C)C(=O)/C=C/c2ccccc2)C[C@H]1c1ccccc1	x	x	n	x	n	n	x	x

Screening results as filed in PubChem.
